According to ChEMBL document CHEMBL2010670, “Discovery of a clinical stage multi-kinase inhibitor sodium (E)-2-{2-methoxy-5-[(2',4',6'-trimethoxystyrylsulfonyl)methyl]phenylamino}acetate (ON 01910.Na): synthesis, structure-activity relationship, and biological activity” (J Med Chem, 2011):

Key:
[1] = tested on: BT-20; test: Cytotoxicity against human BT20 cells after 96 hrs by trypan blue exclusion assay; type: functional, cell-based; details: BT-20, 96 h
Procedure, shortened: (§1)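 Cells grown in DMEM or RPMI with 10% FBS and penicillin-streptomycin, seeded at 1.0 × 10⁵ cells/mL/well in 6-well dishes. Compound added at a range of concentrations 24 h after seeding. Viable cells counted by trypan blue exclusion from duplicate wells after 96 h of exposure; dose-response end point.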

[2] = tested on: T47D; test: Cytotoxicity against human T47D cells after 96 hrs by trypan blue exclusion assay; type: functional, cell-based
Procedure, shortened: (§2)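 Cells grown in DMEM or RPMI with 10% FBS and 1 unit/mL penicillin-streptomycin, seeded at 1.0 × 10⁵ cells/mL/well in 6-well dishes; compound added 24 h later at various concentrations. After 96 h of treatment, viable cells counted by trypan blue exclusion in duplicate wells; dose-response end point.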

[3] = tested on: MCF7; test: Cytotoxicity against human MCF7 cells after 96 hrs by trypan blue exclusion assay; type: functional, cell-based; details: MCF7, 96 h; procedure, shortened: as §1
[4] = tested on: SK-BR-3; test: Cytotoxicity against human SKBR3 cells after 96 hrs by trypan blue exclusion assay; type: functional, cell-based; details: SK-BR-3, 96 h; procedure, shortened: as §2
[5] = tested on: BT-474; test: Cytotoxicity against human BT474 cells after 96 hrs by trypan blue exclusion assay; type: functional, cell-based; details: BT-474, 96 h; procedure, shortened: as §1
[6] = tested on: HCC70; test: Cytotoxicity against human HCC70 cells after 96 hrs by trypan blue exclusion assay; type: functional, cell-based; details: HCC70, 96 h; procedure, shortened: as §1
[7] = Cytotoxicity against human HCC1428 cells after 96 hrs by trypan blue exclusion assay; type: functional, cell-based; details: HCC1428, 96 h; procedure, shortened: as §1
[8] = tested on: PC-3; test: Cytotoxicity against human PC3 cells after 96 hrs by trypan blue exclusion assay; type: functional, cell-based; details: PC-3, 96 h; procedure, shortened: as §1
[9] = tested on: OVCAR-3; test: Cytotoxicity against human OVCAR3 cells after 96 hrs by trypan blue exclusion assay; type: functional, cell-based; details: OVCAR-3, 96 h; procedure, shortened: as §1
[10] = tested on: BXPC-3; test: Cytotoxicity against human BxPC3 cells after 96 hrs by trypan blue exclusion assay; type: functional, cell-based; details: BXPC-3, 96 h; procedure, shortened: as §1
[11] = Cytotoxicity against human U87 cells after 96 hrs by trypan blue exclusion assay; type: functional, cell-based, U-87MG ATCC; details: U-87 MG; procedure, shortened: as §2
[12] = tested on: A549; test: Cytotoxicity against human A549 cells after 96 hrs by trypan blue exclusion assay; type: functional, cell-based; details: A549, 96 h; procedure, shortened: as §1
[13] = Cytotoxicity against human RF48 cells after 96 hrs by trypan blue exclusion assay; type: functional, cell-based; details: RF48, 96 h; procedure, shortened: as §2
[14] = tested on: DLD-1; test: Cytotoxicity against human DLD1 cells after 96 hrs by trypan blue exclusion assay; type: functional, cell-based; details: DLD-1, 96 h; procedure, shortened: as §1
[15] = tested on: HCT-116; test: Cytotoxicity against human HCT116 cells after 96 hrs by trypan blue exclusion assay; type: functional, cell-based; details: HCT-116, 96 h; procedure, shortened: as §1
[16] = tested on: HCT-15; test: Cytotoxicity against human HCT15 cells after 96 hrs by trypan blue exclusion assay; type: functional, cell-based; details: HCT-15, 96 h; procedure, shortened: as §1
[17] = tested on: SW480; test: Cytotoxicity against human SW480 cells after 96 hrs by trypan blue exclusion assay; type: functional, cell-based; details: SW480, 96 h; procedure, shortened: as §2
[18] = Cytotoxicity against human WM983A cells after 96 hrs by trypan blue exclusion assay; type: functional, cell-based; procedure, shortened: as §2
[19] = Cytotoxicity against human WM3211 cells after 96 hrs by trypan blue exclusion assay; type: functional, cell-based; details: WM3211, 96 h; procedure, shortened: as §2
[20] = Cytotoxicity against human WM1341D cells after 96 hrs by trypan blue exclusion assay; type: functional, cell-based; procedure, shortened: as §2
[21] = Cytotoxicity against human WM278 cells after 96 hrs by trypan blue exclusion assay; type: functional, cell-based; details: WM278, 96 h; procedure, shortened: as §2
[22] = Cytotoxicity against human 451LU cells after 96 hrs by trypan blue exclusion assay; type: functional, cell-based; procedure, shortened: as §1
[23] = Cytotoxicity against human DND1A cells after 96 hrs by trypan blue exclusion assay; type: functional, cell-based; procedure, shortened: as §1
[24] = Cytotoxicity against human Z138C cells after 96 hrs by trypan blue exclusion assay; type: functional, cell-based; procedure, shortened: as §2
[25] = Cytotoxicity against human GRANTA-519 cells after 96 hrs by trypan blue exclusion assay; type: functional, cell-based; details: Granta-519, 96 h; procedure, shortened: as §1
[26] = tested on: Bel-7402; test: Cytotoxicity against human Bel7402 cells after 96 hrs by trypan blue exclusion assay; type: functional, cell-based; details: Bel-7402, 96 h; procedure, shortened: as §1
[27] = tested on: U-937; test: Cytotoxicity against human U937 cells after 96 hrs by trypan blue exclusion assay; type: functional, cell-based; details: U-937, 96 h; procedure, shortened: as §2
[28] = tested on: LP-1; test: Cytotoxicity against human LP-1 cells after 96 hrs by trypan blue exclusion assay; type: functional, cell-based; details: LP-1, 96 h; procedure, shortened: as §1
[29] = tested on: U-266; test: Cytotoxicity against human U266 cells after 96 hrs by trypan blue exclusion assay; type: functional, cell-based; details: U-266, 96 h; procedure, shortened: as §2
[30] = tested on: OPM-2; test: Cytotoxicity against human OPM2 cells after 96 hrs by trypan blue exclusion assay; type: functional, cell-based; details: OPM-2, 96 h; procedure, shortened: as §1
[31] = tested on: Raji; test: Cytotoxicity against human Raji cells after 96 hrs by trypan blue exclusion assay; type: functional, cell-based; procedure, shortened: as §2
[32] = Cytotoxicity against human NAMALWA cells after 96 hrs by trypan blue exclusion assay; type: functional, cell-based; details: NAMALVA; procedure, shortened: as §1
[33] = Cytotoxicity against human PS41 cells after 96 hrs by trypan blue exclusion assay; type: cell-based; details: PS41, 96 h; procedure, shortened: as §1
[34] = tested on: HUVEC; test: Cytotoxicity against HUVEC after 96 hrs by trypan blue exclusion assay; type: cell-based; details: Homo sapiens; procedure, shortened: as §1
[35] = Cytotoxicity against multidrug-resistant human MES-SA/Dx5 cells assessed as cell viability after 96 hrs by trypan blue exclusion; type: functional, cell-based; details: MES-SA/Dx5, 96 h; procedure, shortened: as §2
[36] = tested on: CCRF-CEM; test: Cytotoxicity against human CEM cells assessed as cell viability after 96 hrs by trypan blue exclusion; type: functional, cell-based; procedure, shortened: as §1
[37] = tested on: HFL1; test: Cell cycle arrest in human HFL1 cells assessed as accumulation of cells in G2/M phase at 0.1 to 1 uM after 24 hrs by propidium iodide staining-based flow cytometric analysis; type: ADME; details: hfl1, 24 h
Procedure, shortened: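 DMEM with 10% FBS; 1.0 × 10⁶ cells/dish, treated 24 h after plating and harvested 24 h after treatment. Trypsinized cells were pooled with floating cells, PBS-washed and fixed in ice-cold 70% ethanol for ≥24 h. Cells were stained with propidium iodide plus RNase A for 30 min at 37 °C. DNA content was read by flow cytometry with cell-cycle modelling.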

SMILES: COc1cc(OC)c(/C=C/S(=O)(=O)Cc2ccc(OC)c(NCC(=O)[O-])c2)c(OC)c1.[Na+] [RIGOSERTIB SODIUM]
- IC50 [1]: 80 nM
- IC50 [2]: 170 nM
- IC50 [3]: 75 nM
- IC50 [4]: 75 nM
- IC50 [5]: 50 nM
- IC50 [6]: 75 nM
- IC50 [7]: 60 nM
- IC50 [8]: 150 nM
- IC50 [9]: 75 nM
- IC50 [10]: 75 nM
- IC50 [11]: 80 nM
- IC50 [12]: 90 nM
- IC50 [13]: 50 nM
- IC50 [14]: 150 nM
- IC50 [15]: 75 nM
- IC50 [16]: 90 nM
- IC50 [17]: 60 nM
- IC50 [18]: 40 nM
- IC50 [19]: 75 nM
- IC50 [20]: 100 nM
- IC50 [21]: 150 nM
- IC50 [22]: 25 nM
- IC50 [23]: 75 nM
- IC50 [24]: 75 nM
- IC50 [25]: 75 nM
- IC50 [26]: 100 nM
- IC50 [27]: 10 nM
- IC50 [28]: 30 nM
- IC50 [29]: 25 nM
- IC50 [30]: 15 nM
- IC50 [31]: 75 nM
- IC50 [32]: 75 nM
- IC50 [33]: > 100000 nM
- IC50 [34]: > 100000 nM
- IC50 [35]: 100 nM
- IC50 [36]: 100 nM
- Activity [37]: Toxic
